Experimental data from ChEMBL document CHEMBL1155498, “Glycine amides as PPARalpha agonists” (Bioorg Med Chem Lett, 2010).
≈ marks a conversion by molar mass, not a printed value.

Experiments:
[1] = target: T1, Peroxisome proliferator-activated receptor alpha (Homo sapiens, UniProt Q07869); experiment: Agonist activity at Gal4-fused human PPARalpha; assay type: functional
T1 sequence (Q07869 whole entry): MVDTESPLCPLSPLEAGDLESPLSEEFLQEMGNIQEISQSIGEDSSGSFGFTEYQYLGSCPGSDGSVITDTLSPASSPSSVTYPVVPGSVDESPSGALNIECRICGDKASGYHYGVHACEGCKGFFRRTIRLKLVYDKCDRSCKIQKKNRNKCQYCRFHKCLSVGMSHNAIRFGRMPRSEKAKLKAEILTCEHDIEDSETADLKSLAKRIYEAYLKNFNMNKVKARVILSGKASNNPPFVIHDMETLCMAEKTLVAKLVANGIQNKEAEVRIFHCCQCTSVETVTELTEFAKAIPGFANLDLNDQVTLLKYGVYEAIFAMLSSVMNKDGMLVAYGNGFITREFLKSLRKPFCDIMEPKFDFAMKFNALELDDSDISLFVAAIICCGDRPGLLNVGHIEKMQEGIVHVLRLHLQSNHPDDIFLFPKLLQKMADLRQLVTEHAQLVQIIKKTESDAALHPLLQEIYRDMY

[2] = target: T2, Peroxisome proliferator-activated receptor gamma (Homo sapiens, UniProt P37231); experiment: Agonist activity at Gal4-fused human PPARgamma
T2 sequence (P37231 whole entry): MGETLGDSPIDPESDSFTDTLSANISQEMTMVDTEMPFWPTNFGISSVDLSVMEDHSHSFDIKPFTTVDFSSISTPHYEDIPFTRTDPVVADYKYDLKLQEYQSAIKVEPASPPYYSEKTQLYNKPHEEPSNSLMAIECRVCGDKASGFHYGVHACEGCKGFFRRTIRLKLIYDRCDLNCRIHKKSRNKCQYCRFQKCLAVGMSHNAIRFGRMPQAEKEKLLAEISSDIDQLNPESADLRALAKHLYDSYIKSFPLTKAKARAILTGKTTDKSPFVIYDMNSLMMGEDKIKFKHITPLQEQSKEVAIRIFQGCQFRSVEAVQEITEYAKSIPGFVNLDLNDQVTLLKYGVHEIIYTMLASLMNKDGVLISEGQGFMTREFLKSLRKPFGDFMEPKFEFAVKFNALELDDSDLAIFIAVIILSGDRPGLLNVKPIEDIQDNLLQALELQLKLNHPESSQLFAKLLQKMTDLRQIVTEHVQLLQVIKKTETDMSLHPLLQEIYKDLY

[3] = target: T3, Peroxisome proliferator-activated receptor delta (Homo sapiens, UniProt Q03181); experiment: Agonist activity at Gal4-fused human PPARdelta; assay type: functional
T3 sequence (Q03181 whole entry): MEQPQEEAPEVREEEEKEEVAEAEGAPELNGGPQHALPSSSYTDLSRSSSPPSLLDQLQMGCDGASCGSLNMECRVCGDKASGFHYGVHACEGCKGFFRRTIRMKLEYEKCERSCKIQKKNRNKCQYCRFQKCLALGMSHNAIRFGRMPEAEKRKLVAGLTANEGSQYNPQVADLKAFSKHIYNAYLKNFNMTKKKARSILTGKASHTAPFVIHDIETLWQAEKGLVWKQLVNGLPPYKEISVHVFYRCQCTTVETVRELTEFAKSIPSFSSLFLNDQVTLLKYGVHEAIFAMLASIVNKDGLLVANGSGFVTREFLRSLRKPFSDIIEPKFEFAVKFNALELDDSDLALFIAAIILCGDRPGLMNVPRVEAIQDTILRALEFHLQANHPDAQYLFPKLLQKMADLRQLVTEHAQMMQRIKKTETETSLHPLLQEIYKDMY

[4] = target: T4, Peroxisome proliferator-activated receptor alpha (Mus musculus, UniProt P23204); experiment: Agonist activity at Gal4-fused mouse PPARalpha; assay type: functional
T4 sequence (P23204 whole entry): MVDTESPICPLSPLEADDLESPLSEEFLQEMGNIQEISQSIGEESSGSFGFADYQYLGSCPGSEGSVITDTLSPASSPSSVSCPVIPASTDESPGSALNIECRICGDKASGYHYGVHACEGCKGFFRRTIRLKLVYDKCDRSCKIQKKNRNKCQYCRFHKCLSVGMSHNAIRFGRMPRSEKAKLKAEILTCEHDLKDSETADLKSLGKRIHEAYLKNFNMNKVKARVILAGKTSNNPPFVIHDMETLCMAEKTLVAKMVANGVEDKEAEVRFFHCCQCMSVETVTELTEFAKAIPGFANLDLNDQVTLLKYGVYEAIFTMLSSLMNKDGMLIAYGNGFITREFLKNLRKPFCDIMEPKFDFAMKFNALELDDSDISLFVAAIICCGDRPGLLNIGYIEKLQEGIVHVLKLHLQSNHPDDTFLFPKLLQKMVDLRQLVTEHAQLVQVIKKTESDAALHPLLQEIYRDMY

[5] = target: T5, Peroxisome proliferator-activated receptor gamma (Mus musculus, UniProt P37238); experiment: Agonist activity at Gal4-fused mouse PPARgamma; assay type: functional
T5 sequence (P37238 whole entry): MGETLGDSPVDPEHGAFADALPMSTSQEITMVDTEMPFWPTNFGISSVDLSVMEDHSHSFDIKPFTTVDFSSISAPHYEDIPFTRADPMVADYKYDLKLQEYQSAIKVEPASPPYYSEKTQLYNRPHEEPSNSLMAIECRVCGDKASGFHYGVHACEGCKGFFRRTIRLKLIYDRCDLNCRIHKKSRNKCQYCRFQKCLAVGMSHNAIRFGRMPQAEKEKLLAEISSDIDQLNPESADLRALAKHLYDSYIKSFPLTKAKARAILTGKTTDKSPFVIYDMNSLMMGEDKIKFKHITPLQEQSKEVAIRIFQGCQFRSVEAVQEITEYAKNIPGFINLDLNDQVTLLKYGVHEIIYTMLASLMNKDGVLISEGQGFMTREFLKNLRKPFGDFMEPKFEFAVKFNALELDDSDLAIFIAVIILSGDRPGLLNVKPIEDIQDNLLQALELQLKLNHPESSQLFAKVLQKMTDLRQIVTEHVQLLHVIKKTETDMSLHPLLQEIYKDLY

[6] = target: T6, Peroxisome proliferator-activated receptor delta (Mus musculus, UniProt P35396); experiment: Agonist activity at Gal4-fused mouse PPARdelta; assay type: functional
T6 sequence (P35396 whole entry): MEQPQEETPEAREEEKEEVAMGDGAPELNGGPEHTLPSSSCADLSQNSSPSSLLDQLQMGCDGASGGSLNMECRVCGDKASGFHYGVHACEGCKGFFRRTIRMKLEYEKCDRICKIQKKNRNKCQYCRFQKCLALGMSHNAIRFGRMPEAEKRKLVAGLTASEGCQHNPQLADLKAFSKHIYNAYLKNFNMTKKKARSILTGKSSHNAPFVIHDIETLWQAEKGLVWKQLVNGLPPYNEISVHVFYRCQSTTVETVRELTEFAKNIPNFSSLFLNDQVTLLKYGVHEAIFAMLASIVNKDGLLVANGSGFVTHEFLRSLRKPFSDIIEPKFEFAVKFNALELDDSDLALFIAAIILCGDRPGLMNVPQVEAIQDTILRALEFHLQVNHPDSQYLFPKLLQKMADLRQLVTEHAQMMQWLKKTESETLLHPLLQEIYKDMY

Albumin = Albumin (Homo sapiens, UniProt P02768); experiment: Binding affinity to human serum albumin; assay type: ADME; conditions: isolated protein
[7] = Aqueous solubility of the compound; assay type: physicochemical
[8] = AUC in NMRI mouse at 10 mg/kg, po; assay type: ADME, organism-based; parameters: dose 10 mg/kg, route oral; conditions: plasma
Method in brief: (§1)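 Male NMRI mice (n = 3) dosed orally at 10 mg/kg as a suspension in 20% PEG 400 (5 ml/kg). Plasma sampled at 7 time points up to 6 h. Concentrations dose-normalised to 1 mg/kg. Bioavailability taken against an iv arm (3 mg/kg, 20% PEG400, n = 3).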

[9] = Tmax in NMRI mouse at 10 mg/kg, po; assay type: ADME, organism-based; parameters: dose 10 mg/kg, route oral; conditions: in vivo; method in brief: as §1
[10] = Oral bioavailability in NMRI mouse at 10 mg/kg; assay type: ADME, organism-based; conditions: in vivo; method in brief: as §1
[11] = Clearance in NMRI mouse at 3 mg/kg, iv; assay type: ADME, organism-based; parameters: dose 3 mg/kg, route intravenous; conditions: in vivo
Method in brief: (§2)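 Male NMRI mice (n = 3) given 3 mg/kg iv in 20% PEG400. Plasma concentration–time profile followed over about 6 h. Concentrations dose-normalised to 1 mg/kg.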

[12] = Half life in NMRI mouse at 3 mg/kg, iv; assay type: ADME, organism-based; parameters: dose 3 mg/kg, route intravenous; conditions: in vivo; method in brief: as §2
Mus musculus [13] = experiment: Reduction in triglyceride level in human ApoA1 transgenic mouse at 0.6 mg/kg, po for 7 days relative to control; assay type: functional; parameters: scale not given: the % may be the effect or the level left
Method in brief: (§3)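 Male transgenic hAPO-A1 C57BL/6 mice, n = 10 per dose. Dosed orally once daily for 7 d at 0.6, 2 or 6 mg/kg in Solutol HS15 + ethanol + 0.9% brine (1+1+8), 10 ml/kg. Serum triglycerides and total cholesterol measured photometrically against vehicle control. Total cholesterol serves as a surrogate for HDL.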

Mus musculus [14] = experiment: Reduction in triglyceride level in human ApoA1 transgenic mouse at 2 mg/kg, po for 7 days relative to control; assay type: functional; parameters: scale not given: the % may be the effect or the level left; method in brief: as §3
Mus musculus [15] = experiment: Increase in total cholesterol level in human ApoA1 transgenic mouse at 0.6 mg/kg, po for 7 days (RVb = 29 %); assay type: functional; method in brief: as §3
Mus musculus [16] = experiment: Increase in total cholesterol level in human ApoA1 transgenic mouse at 2 mg/kg, po for 7 days (RVb = 29 %); assay type: functional; method in brief: as §3
Mus musculus [17] = experiment: Increase in total cholesterol level in human ApoA1 transgenic mouse at 6 mg/kg, po for 7 days (RVb = 29 %); assay type: functional; method in brief: as §3

Albumin, sequence (P02768 whole entry): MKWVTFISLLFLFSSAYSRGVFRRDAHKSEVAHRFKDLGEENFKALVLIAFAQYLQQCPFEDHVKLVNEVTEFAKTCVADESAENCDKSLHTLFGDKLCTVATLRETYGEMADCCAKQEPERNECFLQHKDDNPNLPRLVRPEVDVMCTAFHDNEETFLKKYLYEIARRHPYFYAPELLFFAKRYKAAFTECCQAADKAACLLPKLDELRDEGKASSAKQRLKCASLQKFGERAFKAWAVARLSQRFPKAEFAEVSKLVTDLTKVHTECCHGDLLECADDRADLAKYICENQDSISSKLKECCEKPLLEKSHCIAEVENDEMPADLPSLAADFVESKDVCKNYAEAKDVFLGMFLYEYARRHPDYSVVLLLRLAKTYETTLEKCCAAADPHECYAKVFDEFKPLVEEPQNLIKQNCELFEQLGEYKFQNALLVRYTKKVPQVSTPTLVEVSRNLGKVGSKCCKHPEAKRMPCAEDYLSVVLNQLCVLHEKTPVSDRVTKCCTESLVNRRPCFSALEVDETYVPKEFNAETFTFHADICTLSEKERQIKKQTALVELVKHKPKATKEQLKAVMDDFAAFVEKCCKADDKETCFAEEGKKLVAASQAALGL

SMILES: CCCCCCCN(CC(=O)Nc1ccc(C)cc1C)Cc1ccc(OC(C)(C)C(=O)O)cc1
- EC50 [1]: > 25000 nM

SMILES: COc1ccc(CN(CC(=O)Nc2ccc(C)cc2C)Cc2ccc(OC(C)(C)C(=O)O)cc2)cc1
- EC50 [1]: 900 nM

SMILES: CC(C)(Oc1ccc(CN(CC(=O)NCc2ccccc2Cl)Cc2ccco2)cc1)C(=O)O
- EC50 [1]: 7000 nM

SMILES: Cc1ccccc1NC(=O)CN(Cc1ccc(OC(C)(C)C(=O)O)cc1)Cc1ccco1
- EC50 [1]: 2000 nM

SMILES: Cc1ccc(C)c(NC(=O)CN(Cc2ccc(OC(C)(C)C(=O)O)cc2)Cc2ccco2)c1
- EC50 [1]: 600 nM

SMILES: COc1ccc(OC)c(NC(=O)CN(Cc2ccc(OC(C)(C)C(=O)O)cc2)Cc2ccco2)c1
- EC50 [1]: 300 nM

SMILES: COc1cccc(NC(=O)CN(Cc2ccc(OC(C)(C)C(=O)O)cc2)Cc2ccco2)c1
- EC50 [1]: 3000 nM

SMILES: CC(C)(Oc1ccc(CN(CC(=O)Nc2ccc(F)cc2F)Cc2ccco2)cc1)C(=O)O
- EC50 [1]: 1500 nM

SMILES: CC(C)(Oc1ccc(CN(CC(=O)Nc2ccccn2)Cc2ccco2)cc1)C(=O)O
- EC50 [1]: > 25000 nM

SMILES: CC(C)(Oc1ccc(CN(CC(=O)NCc2ccccc2)Cc2ccco2)cc1)C(=O)O
- EC50 [1]: 13000 nM

SMILES: Cc1ccc(NC(=O)CN(Cc2ccc(OC(C)(C)C(=O)O)cc2)Cc2cccs2)c(C)c1
- EC50 [1]: 700 nM

SMILES: Cc1ccc(NC(=O)CN(Cc2ccc(OC(C)(C)C(=O)O)cc2)Cc2ccco2)c(C)c1
- EC50 [1]: 20 nM
- EC50 [2]: 800 nM
- EC50 [3]: 6000 nM
- EC50 [4]: 20 nM
- EC50 [5]: 300 nM
- EC50 [6]: 2000 nM
- Activity (Albumin): 10 µM
- solubility [7]: 500 µg/mL (≈ 1110 µM)
- AUC [8]: 370 ng·h/mL
- Tmax [9]: 0.5 h
- bioavailability [10]: 20%
- clearance [11]: 89.2 mL/min/kg
- half-life [12]: 2 h
- Activity (Mus musculus [13]): -3%
- Activity (Mus musculus [14]): -20%
- Activity (Mus musculus [15]): 58%
- Activity (Mus musculus [16]): 74%
- Activity (Mus musculus [17]): 91%

SMILES: Cc1ccc(NC(=O)CN(Cc2ccccc2)Cc2ccc(OC(C)(C)C(=O)O)cc2)c(C)c1
- EC50 [1]: 1000 nM

SMILES: CCCN(CC(=O)Nc1ccc(C)cc1C)Cc1ccc(OC(C)(C)C(=O)O)cc1
- EC50 [1]: 1000 nM

SMILES: CCCCN(CC(=O)Nc1ccc(C)cc1C)Cc1ccc(OC(C)(C)C(=O)O)cc1
- EC50 [1]: 10000 nM

SMILES: CCCCCCCN(CCc1ccc(SC(C)(C)C(=O)O)cc1)C(=O)Nc1ccc(F)cc1F [GSK-9578]
- EC50 [3]: 2000 nM
- EC50 [4]: 10 nM
- EC50 [5]: 2500 nM
- EC50 [6]: 2000 nM
- Activity (Albumin): 1.3 µM
- solubility [7]: 100 µg/mL (≈ 203 µM)
